This is an account of results in ChEMBL document CHEMBL2380260, “Structure-activity relationship of N,N'-disubstituted pyrimidinetriones as Ca(V)1.3 calcium channel-selective antagonists for Parkinson's disease” (J Med Chem, 2013).

Experiment [1] deals with Voltage-dependent L-type calcium channel subunit alpha-1C (Oryctolagus cuniculus, UniProt P15381). The experiment can be described thus: Antagonist activity at rabbit CaV1.2alpha1C transfected in HEK293 cells by FLIPR assay. In kind it is cell-based. The method, boiled down:
(§1)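 HEK293 cells stably expressing the L-type channel (rat CaV1.3 α1D with all alternative splice sites, or rabbit CaV1.2 α1C), each co-expressed with rat β3 and α2δ-1 subunits. Cells plated at 4 × 10⁴ cells/well and cultured in DMEM with 10% FBS for 4 days. Calcium influx read by Fluo-8 no-wash dye fluorescence on FLIPR Tetra. IC50 from triplicate percent-inhibition data fitted to a one-site sigmoidal model.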

The target in experiment [2] is Voltage-dependent L-type calcium channel subunit alpha-1D (Rattus norvegicus, UniProt P27732). The experiment can be described thus: Antagonist activity at rat CaV1.3alpha1D transfected in HEK293 cells by FLIPR assay. The experiment is classed as cell-based. The method, boiled down:
as §1

Voltage-dependent L-type calcium channel subunit alpha-1D, sequence (P27732 whole entry): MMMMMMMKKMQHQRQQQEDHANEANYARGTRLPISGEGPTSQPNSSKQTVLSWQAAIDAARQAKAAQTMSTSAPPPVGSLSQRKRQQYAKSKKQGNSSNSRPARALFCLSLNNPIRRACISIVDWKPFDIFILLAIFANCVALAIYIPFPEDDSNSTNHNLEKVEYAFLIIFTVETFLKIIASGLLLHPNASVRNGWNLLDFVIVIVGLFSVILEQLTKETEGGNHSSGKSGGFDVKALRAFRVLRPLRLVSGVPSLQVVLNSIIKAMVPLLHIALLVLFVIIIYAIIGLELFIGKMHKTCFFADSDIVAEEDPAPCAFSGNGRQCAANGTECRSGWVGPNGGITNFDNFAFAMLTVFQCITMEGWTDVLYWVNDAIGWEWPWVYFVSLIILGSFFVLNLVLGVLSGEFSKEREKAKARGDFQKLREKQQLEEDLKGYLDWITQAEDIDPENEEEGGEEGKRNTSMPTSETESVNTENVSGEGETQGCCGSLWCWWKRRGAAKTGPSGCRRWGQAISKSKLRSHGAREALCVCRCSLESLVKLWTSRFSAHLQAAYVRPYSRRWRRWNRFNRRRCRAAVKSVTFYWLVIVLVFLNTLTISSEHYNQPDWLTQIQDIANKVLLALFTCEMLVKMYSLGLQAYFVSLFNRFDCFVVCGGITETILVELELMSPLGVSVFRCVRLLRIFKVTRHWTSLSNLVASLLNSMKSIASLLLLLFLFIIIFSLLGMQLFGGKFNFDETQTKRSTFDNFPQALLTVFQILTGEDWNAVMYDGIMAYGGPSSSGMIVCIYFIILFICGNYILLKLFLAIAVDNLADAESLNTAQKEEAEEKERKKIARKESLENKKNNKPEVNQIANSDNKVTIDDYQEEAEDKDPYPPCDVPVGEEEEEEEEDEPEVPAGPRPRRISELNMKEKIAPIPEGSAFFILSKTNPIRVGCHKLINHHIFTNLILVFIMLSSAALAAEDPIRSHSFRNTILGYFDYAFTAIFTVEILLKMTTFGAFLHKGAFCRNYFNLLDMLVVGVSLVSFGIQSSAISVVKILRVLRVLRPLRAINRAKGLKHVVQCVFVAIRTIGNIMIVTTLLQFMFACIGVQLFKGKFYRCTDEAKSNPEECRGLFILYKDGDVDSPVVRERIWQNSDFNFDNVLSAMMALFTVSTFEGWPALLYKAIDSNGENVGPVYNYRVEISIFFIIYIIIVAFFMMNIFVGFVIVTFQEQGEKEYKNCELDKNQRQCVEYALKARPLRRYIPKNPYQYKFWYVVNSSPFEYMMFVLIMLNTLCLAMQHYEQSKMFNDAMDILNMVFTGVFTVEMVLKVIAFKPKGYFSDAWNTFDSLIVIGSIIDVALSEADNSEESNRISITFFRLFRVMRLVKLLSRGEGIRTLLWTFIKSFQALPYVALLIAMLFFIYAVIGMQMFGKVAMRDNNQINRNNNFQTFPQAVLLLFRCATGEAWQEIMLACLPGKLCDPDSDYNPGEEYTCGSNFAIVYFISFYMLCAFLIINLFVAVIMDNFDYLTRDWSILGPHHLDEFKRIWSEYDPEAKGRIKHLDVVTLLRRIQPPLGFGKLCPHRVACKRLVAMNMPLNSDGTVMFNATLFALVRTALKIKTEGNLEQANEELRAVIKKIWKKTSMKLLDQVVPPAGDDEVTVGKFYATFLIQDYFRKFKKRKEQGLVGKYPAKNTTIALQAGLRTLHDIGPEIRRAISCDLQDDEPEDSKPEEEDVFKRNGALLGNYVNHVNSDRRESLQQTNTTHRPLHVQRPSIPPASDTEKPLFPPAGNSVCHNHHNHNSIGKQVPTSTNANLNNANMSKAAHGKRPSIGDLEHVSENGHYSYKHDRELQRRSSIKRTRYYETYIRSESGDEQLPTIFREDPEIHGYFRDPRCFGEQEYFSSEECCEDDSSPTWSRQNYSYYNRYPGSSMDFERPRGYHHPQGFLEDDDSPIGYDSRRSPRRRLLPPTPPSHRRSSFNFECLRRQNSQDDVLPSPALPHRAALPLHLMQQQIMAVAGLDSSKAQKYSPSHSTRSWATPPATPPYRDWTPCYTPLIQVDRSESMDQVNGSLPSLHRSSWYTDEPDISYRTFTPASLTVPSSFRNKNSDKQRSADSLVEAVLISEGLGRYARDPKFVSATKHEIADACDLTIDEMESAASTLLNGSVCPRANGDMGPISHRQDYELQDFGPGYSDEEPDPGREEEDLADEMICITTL
Voltage-dependent L-type calcium channel subunit alpha-1C, sequence (P15381 whole entry, canonical isoform): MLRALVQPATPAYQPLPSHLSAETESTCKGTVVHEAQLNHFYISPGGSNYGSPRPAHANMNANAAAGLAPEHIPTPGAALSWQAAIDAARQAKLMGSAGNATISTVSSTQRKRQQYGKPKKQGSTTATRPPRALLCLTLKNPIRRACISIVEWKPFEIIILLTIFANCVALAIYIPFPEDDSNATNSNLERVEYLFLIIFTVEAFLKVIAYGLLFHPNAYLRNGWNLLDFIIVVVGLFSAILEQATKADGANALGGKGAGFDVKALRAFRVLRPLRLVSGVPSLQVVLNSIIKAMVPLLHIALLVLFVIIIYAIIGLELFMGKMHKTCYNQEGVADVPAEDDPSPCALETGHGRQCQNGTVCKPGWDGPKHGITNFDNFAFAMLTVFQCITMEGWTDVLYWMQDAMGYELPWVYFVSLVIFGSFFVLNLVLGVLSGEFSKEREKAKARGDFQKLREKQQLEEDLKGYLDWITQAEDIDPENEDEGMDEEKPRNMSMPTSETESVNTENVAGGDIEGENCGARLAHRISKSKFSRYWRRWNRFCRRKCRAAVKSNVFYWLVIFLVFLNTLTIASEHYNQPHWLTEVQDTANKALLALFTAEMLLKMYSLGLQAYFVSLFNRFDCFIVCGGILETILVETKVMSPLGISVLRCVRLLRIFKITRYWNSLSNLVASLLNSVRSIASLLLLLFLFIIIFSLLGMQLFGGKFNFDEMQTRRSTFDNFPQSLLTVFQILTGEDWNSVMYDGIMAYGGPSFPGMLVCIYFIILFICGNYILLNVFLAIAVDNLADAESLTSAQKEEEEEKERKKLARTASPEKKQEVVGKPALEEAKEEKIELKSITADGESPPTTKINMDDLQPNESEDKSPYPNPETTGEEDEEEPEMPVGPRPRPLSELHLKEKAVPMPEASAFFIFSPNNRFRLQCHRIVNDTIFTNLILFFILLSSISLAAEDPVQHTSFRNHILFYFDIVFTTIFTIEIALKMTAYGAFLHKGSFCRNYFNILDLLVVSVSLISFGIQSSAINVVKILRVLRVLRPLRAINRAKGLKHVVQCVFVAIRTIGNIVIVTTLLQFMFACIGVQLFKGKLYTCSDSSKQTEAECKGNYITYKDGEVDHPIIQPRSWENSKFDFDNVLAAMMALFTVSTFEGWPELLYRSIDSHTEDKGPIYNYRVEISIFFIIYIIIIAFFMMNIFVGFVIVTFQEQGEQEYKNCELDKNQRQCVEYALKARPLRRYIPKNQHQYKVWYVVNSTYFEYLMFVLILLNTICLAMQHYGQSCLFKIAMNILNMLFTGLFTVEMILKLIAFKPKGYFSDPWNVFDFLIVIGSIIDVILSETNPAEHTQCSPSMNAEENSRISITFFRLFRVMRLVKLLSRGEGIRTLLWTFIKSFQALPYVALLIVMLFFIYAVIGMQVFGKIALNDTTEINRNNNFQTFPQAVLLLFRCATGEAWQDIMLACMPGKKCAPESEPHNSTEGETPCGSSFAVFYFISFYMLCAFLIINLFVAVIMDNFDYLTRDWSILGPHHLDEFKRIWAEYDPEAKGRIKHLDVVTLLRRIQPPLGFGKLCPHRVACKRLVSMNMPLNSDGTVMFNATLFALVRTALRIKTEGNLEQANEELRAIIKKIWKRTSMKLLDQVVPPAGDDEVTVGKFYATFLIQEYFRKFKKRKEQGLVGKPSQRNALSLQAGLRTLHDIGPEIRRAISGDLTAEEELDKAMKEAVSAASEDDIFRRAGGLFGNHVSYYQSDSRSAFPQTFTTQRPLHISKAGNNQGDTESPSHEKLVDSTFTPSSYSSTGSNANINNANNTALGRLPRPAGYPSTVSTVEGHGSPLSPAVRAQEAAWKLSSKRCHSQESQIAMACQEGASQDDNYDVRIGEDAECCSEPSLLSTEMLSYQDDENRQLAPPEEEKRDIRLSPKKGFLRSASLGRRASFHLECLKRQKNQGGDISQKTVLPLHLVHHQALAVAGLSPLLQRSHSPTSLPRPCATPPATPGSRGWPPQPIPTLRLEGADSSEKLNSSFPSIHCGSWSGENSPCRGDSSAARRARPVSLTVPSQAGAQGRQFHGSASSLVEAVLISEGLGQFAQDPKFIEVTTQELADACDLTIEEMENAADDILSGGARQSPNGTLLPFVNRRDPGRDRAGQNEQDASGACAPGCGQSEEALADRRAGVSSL

For orientation: IC50 means the concentration that gives 50% inhibition. In the case of `O=C1CC(=O)N(C2CC3CCC2C3)C(=O)N1CCc1cc(Cl)cc(Cl)c1` (racemic), the IC50 amounted to 4.6 µM in experiment [1] and 2.7 µM in experiment [2].
As for `C[C@H](C1CCCCC1)N1C(=O)CC(=O)N(CCc2cccc(Cl)c2)C1=O`, the IC50 was over 100 µM in experiment [1] and 9.7 µM in experiment [2].
The like results for `O=C1CC(=O)N(C2CCCC2)C(=O)N1Cc1ccc(Cl)cc1` were, in that order, 51.7 µM and 17.9 µM.
As for `O=C1CC(=O)N(C2CCCC2)C(=O)N1CCc1cc(Cl)cc(Cl)c1`, the values for the IC50 in experiment [1] and in experiment [2] were 3.3 µM and 1.4 µM, respectively.
For the compound `COC(=O)C1(N2C(=O)CC(=O)N(CCc3cccc(Cl)c3)C2=O)CCCC1`, the figures for the 50% inhibitory concentration (IC50) in experiment [1] and in experiment [2] were 33.4 µM and 32.7 µM, respectively.
For `CC1(C)[C@@H]2CC[C@H](CN3C(=O)CC(=O)N(CCc4ccc(Cl)cc4)C3=O)[C@H]1C2` the same measures were over 100 µM and over 100 µM.
As to `O=C1CC(=O)N([C@@H]2C[C@@H]3CC[C@H]2C3)C(=O)N1CCc1cccc(C(F)(F)F)c1`, the figures for the IC50 in experiment [1] and in experiment [2] were 76.6 µM and 2.1 µM, respectively.
The like results for `C[C@@H]1[C@@H](N2C(=O)CC(=O)N(CCc3cccc(Cl)c3)C2=O)C[C@H]2C[C@@H]1C2(C)C` were, in that order, over 100 µM and over 100 µM.
For `CC(C)OC(=O)[C@H]1CC[C@@H](N2C(=O)CC(=O)N(CCc3cccc(Cl)c3)C2=O)C1` the same measures were 8.5 µM and 10.4 µM.
`O=C1CC(=O)N([C@H]2C[C@H]3CC[C@@H]2C3)C(=O)N1CCc1ccc(Cl)cc1`: the IC50 was 100 µM in experiment [1] and 2.1 µM in experiment [2].
As for `C[C@H]1CCCC[C@H]1N1C(=O)CC(=O)N(CCc2cccc(Cl)c2)C1=O`, the half-maximal inhibitory concentration (IC50) in experiment [1] and in experiment [2] was 3.7 µM each time.
As for `O=C1CC(=O)N(C2CC3CCC2C3)C(=O)N1CCc1cccc(C(F)(F)F)c1` (racemic), the IC50 in experiment [1] was 100 µM; in experiment [2], 2.4 µM.
As to `COC(=O)[C@@H](Cc1ccccc1)N1C(=O)CC(=O)N(C2CCCC2)C1=O`, the IC50 is 44.3 µM in experiment [1] and 55 µM in experiment [2].
The like results for `C[C@H](c1cccc2ccccc12)N1C(=O)CC(=O)N(CCc2cccc(Cl)c2)C1=O` were, in that order, 10 µM and 10.8 µM.
As for `CC1CCC(N2C(=O)CC(=O)N(CCc3cccc(Cl)c3)C2=O)CC1` (configuration not stated), the IC50 in experiment [1] came to 46 µM; in experiment [2], 35 µM.
As to `O=C1CC(=O)N(C[C@H]2CCCO2)C(=O)N1CCc1ccc(Cl)cc1`, the 50% inhibitory concentration (IC50) in experiment [1] and in experiment [2] was over 100 µM in each case.
Turning to `CC(C)(CN1C(=O)CC(=O)N(C2CC3CCC2C3)C1=O)c1cccc(Cl)c1` (mixture of isomers), the half-maximal inhibitory concentration (IC50) is 2.8 µM in experiment [1] and 2.3 µM in experiment [2].
As to `O=C1CC(=O)N(C2CC3CCC2C3)C(=O)N1CCc1cc(C(F)(F)F)cc(C(F)(F)F)c1` (mixture of isomers), the IC50 in experiment [1] was found to be 3.8 µM; in experiment [2], 1.8 µM.
The like results for `O=C1CC(=O)N([C@H]2CCC[C@@H]2O)C(=O)N1CCc1cccc(Cl)c1` were, in that order, over 100 µM and over 100 µM.
Take `C[C@@H](C1CCCCC1)N1C(=O)CC(=O)N(CCc2cccc(Cl)c2)C1=O`: the IC50 in experiment [1] is over 100 µM; in experiment [2], 4.3 µM.
For `C[C@@H]1[C@@H](N2C(=O)CC(=O)N(CCc3ccc(Cl)cc3)C2=O)C[C@H]2C[C@@H]1C2(C)C` the same measures were 28 µM and 22 µM.
For the compound `CC(=O)O[C@H]1CCC[C@@H]1N1C(=O)CC(=O)N(CCc2cccc(Cl)c2)C1=O`, the half-inhibitory concentration (IC50) was 48.1 µM in experiment [1] and over 100 µM in experiment [2].
Turning to `O=C1CC(=O)N(C2CCCC2)C(=O)N1CCc1ccc(-c2ccccc2)cc1`, the IC50 in experiment [1] is 5.4 µM; in experiment [2] it was 4.4 µM.
For `COC(=O)C(Cc1ccc(Cl)cc1)N1C(=O)CC(=O)N(C2CCCC2)C1=O` (configuration not stated) the same measures were 13.4 µM and 7.5 µM.
Take `O=C(O)[C@H]1CC[C@@H](N2C(=O)CC(=O)N(CCc3cccc(Cl)c3)C2=O)C1`: the IC50 in experiment [1] and in experiment [2] was over 100 µM each time.
Regarding `CC(CN1C(=O)CC(=O)N(C2CC3CCC2C3)C1=O)c1ccc(Cl)cc1` (racemic), the IC50 came out at 8 µM in experiment [1] and 3.4 µM in experiment [2].
Consider `CC(C)C(=O)O[C@H]1CCC[C@@H]1N1C(=O)CC(=O)N(CCc2cccc(Cl)c2)C1=O`, for which the IC50 in experiment [1] was determined as 12.9 µM; in experiment [2], 13.7 µM.
Regarding `CCC1CCC(N2C(=O)CC(=O)N(CCc3cccc(Cl)c3)C2=O)C1` (configuration not stated), the results for the IC50 in experiment [1] and in experiment [2] were 15 µM and 7.3 µM, respectively.
As to `CC1(C)CCC[C@@H]1N1C(=O)CC(=O)N(CCc2ccc(Cl)cc2)C1=O`, the values for the IC50 in experiment [1] and in experiment [2] were 2.3 µM and 1.7 µM, respectively.
For `O=C1CC(=O)N(C2CCc3ccccc32)C(=O)N1C1CCCC1` (configuration not stated) the same measures were 24.8 µM and 19.9 µM.
As to `C[C@@H]1CCC[C@@H]1N1C(=O)CC(=O)N(CCc2ccc(Cl)cc2)C1=O`, the half-maximal inhibitory concentration (IC50) was 5.1 µM in experiment [1] and 3.1 µM in experiment [2].
`C[C@H]1[C@H](N2C(=O)CC(=O)N(CCc3cccc(Cl)c3)C2=O)C[C@@H]2C[C@H]1C2(C)C`: the IC50 in experiment [1] and in experiment [2] was over 100 µM in each case.
Take `CC1(C)[C@@H]2CC[C@@]1(C)[C@@H](N1C(=O)CC(=O)N(CCc3cccc(Cl)c3)C1=O)C2`: the IC50 in experiment [1] and in experiment [2] was over 100 µM each time.
Turning to `CC1(C)[C@@H]2CC[C@H](CN3C(=O)CC(=O)N(CCc4cccc(Cl)c4)C3=O)[C@H]1C2`, the IC50 in experiment [1] came out at 47 µM; in experiment [2], 40 µM.
For `CC(=O)OCC1(N2C(=O)CC(=O)N(CCc3cccc(Cl)c3)C2=O)CCCC1` the same measures were 29.1 µM and 39.3 µM.
For `O=C(OCc1ccccc1)N1CC[C@H](N2C(=O)CC(=O)N(CCc3cccc(Cl)c3)C2=O)C1`, the IC50 came out at 33.9 µM in experiment [1] and 50.3 µM in experiment [2].
For `O=C1CC(=O)N([C@H]2CCNC2)C(=O)N1CCc1cccc(Cl)c1` the same measures were over 100 µM and over 100 µM.
For the compound `O=C1CC(=O)N(C2CCCC2)C(=O)N1c1cccc(C(F)(F)F)c1`, the IC50 in experiment [1] and in experiment [2] was over 100 µM in each case.
`C[C@H]1[C@H](N2C(=O)CC(=O)N(CCc3ccc(Cl)cc3)C2=O)C[C@@H]2C[C@H]1C2(C)C`: the IC50 in experiment [1] was over 100 µM; in experiment [2], 18 µM.
Turning to `CC1CCC(N2C(=O)CC(=O)N(CCc3ccc(Cl)cc3)C2=O)CC1` (configuration not stated), the 50% inhibitory concentration (IC50) in experiment [1] was 30 µM; in experiment [2], 11 µM.
With `C[C@H]1CCCC[C@H]1N1C(=O)CC(=O)N(CCc2ccc(Cl)cc2)C1=O`, the IC50 in experiment [1] was 8.3 µM; in experiment [2], 6.1 µM.
As for `CO[C@H]1CCC[C@@H]1N1C(=O)CC(=O)N(CCc2cccc(Cl)c2)C1=O`, the values for the half-inhibitory concentration (IC50) in experiment [1] and in experiment [2] were 34.6 µM and 30.3 µM, respectively.
Regarding `CC(C)c1ccc(CCN2C(=O)CC(=O)N(C3CCCC3)C2=O)cc1`, the IC50 in experiment [1] came out at 57.6 µM; in experiment [2], 39 µM.
For `CC1CCC(N2C(=O)CC(=O)N(CCc3cccc(Cl)c3)C2=O)C1` (configuration not stated), the figures for the concentration for half-maximal inhibition (IC50) in experiment [1] and in experiment [2] were 38 µM and 3.7 µM, respectively.
With `CC1(C)CCC(N2C(=O)CC(=O)N(CCc3cccc(Cl)c3)C2=O)C1` (configuration not stated), the IC50 in experiment [1] came to 43 µM; in experiment [2], 5.6 µM.
For `O=C1CC(=O)N(C2Cc3ccccc3C2)C(=O)N1C1CCCC1`, the IC50 came to 16.4 µM in experiment [1] and 14.4 µM in experiment [2].
